Only some compounds are listed: those with a hit (about 5.7% of all), similar ones and a draw of the others.
Beta cell apopt = blocks beta cell apoptosis. INS-1E cytokine-induced death, ATP luminescence, 48 h; percent of positive-control rescue, neutral wells zero. protection from apoptosis, % (no concentration beside the values). 300,000 compounds, 0.8% hits. AID 435005;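 active = Every replicate reaches about 75%, or at least half do and their mean reaches it too, limit read from the data; inconclusive = At least half of replicates reach the limit but their mean does not; inactive = Under half of replicates reach the limit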;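 note: 0% = cytokine-treated negative control wells and 100% = positive control rescue; higher means more ATP so stronger rescue from cytokine killing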
CSC inhib = cancer stem cell inhibition; 300,000 compounds, 1.1% hits; AID 2717; inhibition, % at 7.5 µM; cancer stem cell-like cells viability, luminescence; in the data active = inhibition above about 75%; inconclusive = no clear call, values can overlap the other calls; tested in HMLE shEcad cells
T cruzi repl = blocks replication of Trypanosoma cruzi; 300,000 compounds, 1.4% hits; AID 1885; inhibition, % (test concentration not listed); T. cruzi beta-gal in NIH3T3, luminescence, 90 h;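 active = mean inhibition across valid replicates above about 55%, limit read from the data; inconclusive = mean below that limit but half or more replicates reach it; inactive = mean below it, under half of replicates reach it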;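 note: signal also drops with host cell toxicity which is not excluded here; 0% = plate median of DMSO wells and 100% = zero luminescence signal; higher percent means less beta-gal luminescence so fewer parasites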
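System: NIH/3T3 fibroblasts plus reporter T. cruzi. Medium: DMEM plus 2% FBS. Probe or stimulus: 5000 reporter trypomastigotes per well. Compound: single 50 nL compound addition per well in DMSO. Incubation: co-culture of at least 90 h after 3 h attachment. Detection: GalScreen β-gal luminescence, detergent lysis, 60 min. Evaluation: parasite load inhibition, %.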
Mdm2 MdmX PPI = human Mdm2/MdmX binding inhibition; AID 485346; O15151+Q00987; inhibition, % at 8 µM; 330,000 compounds, 3% hits; SaOS-2 split-luciferase Mdm2/MdmX complementation, luminescence;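 active = inhibition of at least 50% at 8 µM in the primary screen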
Target sequence (O15151 whole entry, looked up): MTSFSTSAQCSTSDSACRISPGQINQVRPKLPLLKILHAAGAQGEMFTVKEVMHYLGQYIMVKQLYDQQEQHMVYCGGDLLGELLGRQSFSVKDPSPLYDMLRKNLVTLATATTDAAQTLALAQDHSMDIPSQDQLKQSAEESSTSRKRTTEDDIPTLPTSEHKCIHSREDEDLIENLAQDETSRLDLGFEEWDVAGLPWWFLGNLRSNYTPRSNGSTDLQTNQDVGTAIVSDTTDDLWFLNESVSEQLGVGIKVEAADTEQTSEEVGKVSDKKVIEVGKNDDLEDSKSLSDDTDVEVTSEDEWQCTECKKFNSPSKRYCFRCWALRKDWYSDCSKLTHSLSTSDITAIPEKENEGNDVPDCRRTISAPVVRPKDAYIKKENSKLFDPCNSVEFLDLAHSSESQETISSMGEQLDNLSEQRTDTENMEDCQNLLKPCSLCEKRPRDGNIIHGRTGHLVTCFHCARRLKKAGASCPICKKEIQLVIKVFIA
Target sequence (Q00987 whole entry, looked up): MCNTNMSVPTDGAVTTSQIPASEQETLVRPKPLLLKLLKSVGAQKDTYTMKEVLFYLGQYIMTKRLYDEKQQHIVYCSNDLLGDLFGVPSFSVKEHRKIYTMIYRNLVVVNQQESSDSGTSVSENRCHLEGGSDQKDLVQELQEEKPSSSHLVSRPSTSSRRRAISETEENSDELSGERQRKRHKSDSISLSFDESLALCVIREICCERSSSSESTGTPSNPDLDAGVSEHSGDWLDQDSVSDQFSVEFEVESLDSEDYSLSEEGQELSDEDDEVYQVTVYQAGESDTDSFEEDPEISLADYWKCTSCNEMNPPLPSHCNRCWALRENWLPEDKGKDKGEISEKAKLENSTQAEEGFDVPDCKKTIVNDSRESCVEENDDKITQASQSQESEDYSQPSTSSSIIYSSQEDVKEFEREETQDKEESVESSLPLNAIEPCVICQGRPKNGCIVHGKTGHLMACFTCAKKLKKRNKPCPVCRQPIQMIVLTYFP
Calb FLC = affects C. albicans growth with fluconazole. C. albicans CaCi-2 (fluconazole-resistant clinical isolate) + fluconazole, Alamar Blue growth, 48 h. growth inhibition, % (concentration not given with the values). 300,000 compounds, 0.57% hits;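 active = growth inhibition above about 58% in most replicates, limit read from the data, passing the limit was not always enough; inconclusive = exactly half the replicates above a set limit; inactive = most replicates below a set limit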;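 note: all wells also contain fluconazole at 8 µg/ml as a sub-toxic cotreatment; 0% = median of DMSO wells and 100% = median of geldanamycin control wells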
SKKanGAS inh = SKKanGAS growth inhibition | inhibition, % at 7.5 µM | S. pyogenes SKKanGAS, kanamycin growth, BacTiter-Glo, 6 h | 300,000 compounds, 1.3% hits;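 active = mean replicate score, as percent of positive control median, at least 50; inconclusive = mean below 50 but one replicate at or above 50; inactive = mean and every replicate below 50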;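 note: strain carries kanamycin resistance gene driven by streptokinase promoter and grows in 40 µg/ml kanamycin; loss of luminescence reflects streptokinase promoter inhibition or plain growth inhibition; 0% = median of DMSO wells and 100% = positive control at its reference dose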
Mdm2 MdmX conf = human Mdm2/MdmX binding inhibition, confirmed; shares compounds with Mdm2 MdmX PPI; luminescent assay; inhibition, % at 8 µM; 10,000 compounds, 55% hits; AID 489028; in the data active = inhibition above about 40%
Full FLuc ctr = counter-screen for Mdm2/MdmX inhibitors: full-length luciferase. AID 504607. 6,200 compounds, 77% hits. shares compounds with Mdm2 MdmX PPI. inhibition, % at 8 µM. SaOS-2 full-length luciferase counterscreen, luminescence;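 active = mean inhibition at 8 µM reaching about 37%, which flags the compound as non-specific, limit read from the data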;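 note: p53-null SaOS-2 cells with luciferase driven by a doxycycline-inducible promoter; compound on cells about two nights before reading with doxycycline added after day one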
* hit, by the source's call; ? = inconclusive; / = not tested or not shown.

SMILES	Beta cell apopt	CSC inhib	T cruzi repl	Mdm2 MdmX PPI	Calb FLC	SKKanGAS inh	Mdm2 MdmX conf	Full FLuc ctr
CCOC(=O)C(CC)(CC)C(=O)/C=C/c1ccc(Br)cc1	22	/	30	71*	13	1	39	66*
COc1ccc(-c2cc(C(F)(F)F)nc(S(C)(=O)=O)n2)cc1	-31	96*	-18	101*	-5	-5	80*	53*
CCc1nnc(NC(=O)CCS(=O)(=O)c2ccccc2)s1	-23	1	-10	51*	37	-3	24	/
C=C(C)Cn1c(C)cc(C)c(S(=O)(=O)c2ccc(C)cc2)c1=O	0	-4	12	9	?	13	/	/
O=C(CN1CCN(c2ccccn2)CC1)Nc1cccc(Br)c1	-7	4	11	18	0	-1	/	/
COc1ccccc1/C=N/Nc1cc(C)nc2ccc(C)cc12	-1	57	4	-38	1	0	/	/
CCCn1c(SCC(=O)Nc2cc(S(=O)(=O)N3CCCCC3)ccc2C)n[nH]c1=O	/	/	/	28	/	/	/	/
CC(C)c1ccc(NC2CCCN(C(=O)c3ccc(N4CCOCC4)cc3)C2)cc1 (configuration not stated)	0	-9	16	22	-3	-2	/	/
CCOC(=O)c1nn(-c2ccc(F)cc2)c(=O)cc1OCC(=O)Nc1ccc(F)c(F)c1	-3	11	-11	25	-6	11	/	/
COc1ccc(S(=O)(=O)N2CCCC2CNC(=O)C(=O)Nc2cccc(F)c2)cc1 (configuration not stated)	2	6	17	14	10	-6	/	/
COc1ccc(Br)cc1/C=N/n1nnnc1N	-4	3	-7	-21	0	-5	/	/
CCn1c(SCC(=O)NCCc2ccccc2)nc2c([nH]c3ccccc32)c1=O	14	19	17	59*	/	-8	32	/
CCOc1ccccc1CN1CCN(CCCc2ccccc2)CC1CCO (configuration not stated)	-4	1	-10	-11	-2	6	/	/
COc1cccc(-c2nn(C)c3sc(C(=O)NCc4ccccn4)cc23)c1	-13	-14	7	55*	2	-2	41*	77*
Cc1cccc(NC(=S)N/N=C/c2ccc([N+](=O)[O-])s2)c1	103*	125*	52	67*	-7	101*	18	/
O=C(O)c1cc(S(=O)(=O)Nc2ccc(OCc3ccccc3)cc2)ccc1Br	3	-4	2	-12	19	5	/	/
Cc1ccc(C(=O)NCCc2nnc3ccc(SCC(=O)N4CCCCC4)nn23)cc1	5	3	1	6	-6	-1	/	/
CC(C)NC(=O)CCn1ccc2cc(S(=O)(=O)N3CCCC3)ccc21	0	-10	-2	15	0	7	/	/
O=C1C(c2ccccc2)=[N+]([O-])c2ccccc21	47	82*	25	93*	41	-2	19	/
O=c1cc(-c2c(F)c(F)c(F)c(F)c2F)oc2c(F)c(F)c(F)c(F)c12	107*	101*	61*	100*	65	9	99*	1
Cc1ccc(NC(=O)c2nc(S(=O)(=O)Cc3ccccc3C)ncc2Cl)cc1C	52	103*	-59	100*	-3	68*	70*	52*
COc1cccc(C(C(=O)NC2CCCC2)N(C(=O)CNC(=O)c2ccco2)c2cccnc2)c1 (configuration not stated)	-7	-8	-1	4	6	-1	/	/
CN(c1ccc(OCC(=O)Nc2ccccc2C(=O)O)cc1)S(=O)(=O)c1ccc(Cl)cc1	-1	49	/	90*	/	/	40*	39*
O=C(OCn1ncc(Cl)c(Cl)c1=O)c1ccc(F)cc1	102*	/	63*	93*	107*	4	100*	50*
COc1cccc2sc(N(CCCN(C)C)C(=O)c3ccc(S(=O)(=O)N4CCc5ccccc5C4)cc3)nc12	1	-1	47	62*	9	15	23	/
